From ChEMBL document CHEMBL1144511, “Synthesis and biological evaluation of phenolic Mannich bases of benzaldehyde and (thio)semicarbazone derivatives against the cysteine protease falcipain-2 and a chloroquine resistant strain of Plasmodium falciparum” (Bioorg Med Chem, 2007)

Legend:
Plasmodium falciparum = assay: Antiparasitic activity against Plasmodium falciparum W2; type: functional, organism-based
Summary of the method: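 W2 (chloroquine-resistant) P. falciparum cultured at 1% parasitaemia, 2% haematocrit. Inhibitors from 10 mM DMSO stocks added to 20 μM final, then serially diluted to 10 μM, 2 μM, 0.4 μM, 80, 16 and 3.2 nM, in duplicate plates. Cultures kept 2 days at 37 °C, washed and fixed in 1% formaldehyde/PBS. Parasitaemia read by flow cytometry with YOYO-1 DNA stain.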

Falcipain 2 = biological target: T1, Falcipain 2 (Plasmodium falciparum, UniProt Q9N6S8); assay: Inhibition of Plasmodium falciparum recombinant falcipain-2
T1 sequence (Q9N6S8 whole entry): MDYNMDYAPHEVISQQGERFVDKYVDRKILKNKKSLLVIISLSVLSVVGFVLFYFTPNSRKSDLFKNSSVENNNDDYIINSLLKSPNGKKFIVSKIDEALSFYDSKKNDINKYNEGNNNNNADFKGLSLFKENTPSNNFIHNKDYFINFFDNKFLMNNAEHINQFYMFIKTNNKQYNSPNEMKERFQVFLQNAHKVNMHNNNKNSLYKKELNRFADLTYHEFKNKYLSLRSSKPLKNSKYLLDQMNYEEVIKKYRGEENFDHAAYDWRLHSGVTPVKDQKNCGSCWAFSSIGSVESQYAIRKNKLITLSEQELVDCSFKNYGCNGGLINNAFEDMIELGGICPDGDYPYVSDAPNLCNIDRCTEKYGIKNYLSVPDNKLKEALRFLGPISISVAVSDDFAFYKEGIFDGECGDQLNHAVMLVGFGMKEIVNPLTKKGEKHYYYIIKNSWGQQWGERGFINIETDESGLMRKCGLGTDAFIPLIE
Summary of the method: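 Recombinant enzyme (~1 nM) preincubated 30 min at room temperature with inhibitor dilutions (from 100× DMSO stocks) in 100 mM sodium acetate pH 5.5, 10 mM dithiothreitol; benzyloxycarbonyl peptide fluorogenic substrate then added, fluorescence followed continuously 30 min at room temperature. IC50 from activity versus inhibitor concentration plots.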

Compound | IC50 (Plasmodium falciparum) [µM] | IC50 (Falcipain 2) [µM]
O=Cc1ccc(O)c(CN2CCCCC2)c1O | > 10 | > 20
O=C(NCCNc1ccnc2cc(Cl)ccc12)N/N=C/c1ccc(O)c(CN2CCCCC2)c1O | 0.27 | 0.63
NC(=S)N/N=C/c1ccc(O)c(CN2CCN(c3ccnc4cc(Cl)ccc34)CC2)c1O | 3.75 | 2.25
O=Cc1ccc(O)c(CN2CCCC2)c1O | > 10 | > 20
CN1CCN(Cc2c(O)ccc(/C=N/NC(N)=S)c2O)CC1 | > 10 | 18.2
O=C(NCCNc1ccnc2cc(Cl)ccc12)N/N=C/c1ccc(O)c(CN2CCOCC2)c1O | 0.11 | > 20
NC(=S)N/N=C/c1ccc(O)c(CN2CCCCC2)c1O | > 10 | 3.8
O=Cc1ccc(O)c(CN2CCN(c3ccnc4cc(Cl)ccc34)CC2)c1O | 1.07 | > 20
CN1CCN(Cc2c(O)ccc(/C=N/NC(=O)NCCNc3ccnc4cc(Cl)ccc34)c2O)CC1 | 0.38 | > 20
O=C(NCCNc1ccnc2cc(Cl)ccc12)N/N=C/c1ccc(O)c(CN2CCCC2)c1O | 1.07 | 0.72
CN1CCN(Cc2c(O)ccc(C=O)c2O)CC1 | > 10 | > 20
CCN(CC)Cc1c(O)ccc(/C=N/NC(N)=S)c1O | > 10 | 11.1
NC(=S)N/N=C/c1ccc(O)c(CN2CCOCC2)c1O | > 10 | > 20
CCN(CC)Cc1c(O)ccc(/C=N/NC(=O)NCCNc2ccnc3cc(Cl)ccc23)c1O | 0.44 | 2.6
O=Cc1ccc(O)c(CN2CCOCC2)c1O | > 10 | > 20
CCN(CC)Cc1c(O)ccc(C=O)c1O | > 10 | > 20
O=C(NCCNc1ccnc2cc(Cl)ccc12)N/N=C/c1ccc(O)c(CN2CCN(c3ccnc4cc(Cl)ccc34)CC2)c1O | 0.077 | 3.16
NC(=S)N/N=C/c1ccc(O)c(CN2CCCC2)c1O | > 10 | 5.85
NC(=O)N/N=C/c1ccc(O)c(CN2CCN(c3ccnc4cc(Cl)ccc34)CC2)c1O | 0.25 | > 20
